Laboratory results published in ChEMBL document CHEMBL5715946 (Chem Biol, 2010).
Active and inactive are the calls of the source. The calls are words filed in the database; no cut-off is given here.

Columns and labels:
Cardiac muscle cell = experiment: Cytoprotective activity against serum deprivation-induced neonatal Wistar rat cardiomyocyte death assessed as increase in cell viability measured after 4 days by WST-8 assay; format: functional; conditions: time 4 day
How it was run: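 Primary neonatal rat cardiomyocytes were isolated by proteinase digestion, with preplating to remove adherent non-myocytes. Death was induced by serum deprivation at low density (3×10^5 cells/ml) for 4 days with compound present. Viability was read by WST-8. MEC1.5 is the concentration giving a 50% rise in viability. n = 3.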

[1] = system: Antioxidant response element; experiment: Induction of rat ARE activity expressed in rat H9c2 cells assessed as increase in ARE luciferase activity measured after 24 hrs by steady-glo luciferase Assay; format: cell-based
How it was run: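 H9c2 cells transiently transfected with pGL3-ARE-Luc or pGL3-mARE-Luc, compound exposure 24 hr, luciferase read by Steady-Glo. MEC2.0 is the concentration giving a doubling of luciferase activity. Mean ± SD, n = 4.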

[2] = system: Antioxidant response element; experiment: Induction of ARE activity in serum-deprived neonatal Wistar rat cardiomyocytes assessed as increase in HO-1 expression up to 400 nM measured after 24 hrs by Western blot analysis; format: cell-based; conditions: Cardiomyocyte
How it was run: (§1)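 Neonatal rat cardiomyocytes exposed to samples or vehicle in M-199 with 1% penicillin-streptomycin, no serum, for 24 hr. GST Ya and HO-1 mRNA measured by real-time qPCR (mean ± SD, n = 3); protein by western blot with β-actin as control.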

[3] = system: Antioxidant response element; experiment: Induction of rat ARE activity expressed in MIF-stimulated rat H9c2 cells assessed as increase in ARE luciferase activity at 1 uM measured after 24 hrs by steady-glo luciferase Assay; format: cell-based
How it was run: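 H9c2 cells transiently transfected with pGL3-ARE-Luc (rat GST Ya ARE) or mutant-ARE control plasmid, then treated with rMIF with or without 1 μM compound for 24 hr. Luciferase by Steady-Glo; mean ± SD, n = 4.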

[4] = biological target: Macrophage migration inhibitory factor (Rattus norvegicus) (UniProt P30904); experiment: Inhibition of recombinant rat MIF expressed in Escherichia coli BL21 (DE3) assessed as reduction in tautomerase activity at 30 uM using L-dopachrome carboxy-methyl ester as substrate by spectrophotometry relative to control
How it was run: (§2)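 Purified recombinant rat MIF tautomerase assayed with purified L-dopachrome carboxy-methyl ester as substrate in pH 6.0 buffer; rate taken over the initial 30 s. Mean ± SD, n = 4.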
Target sequence in this assay (P30904 2-115 limits assumed): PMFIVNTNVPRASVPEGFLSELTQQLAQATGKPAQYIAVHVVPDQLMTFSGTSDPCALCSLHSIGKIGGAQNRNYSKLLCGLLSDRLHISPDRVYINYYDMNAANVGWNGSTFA

[5] = system: Antioxidant response element; experiment: Induction of ARE activity in serum-deprived neonatal Wistar rat cardiomyocytes assessed as increase in GST Ya expression up to 400 nM measured after 24 hrs by Western blot analysis; format: cell-based; conditions: Cardiomyocyte; how it was run: as §1
[6] = biological target: Macrophage migration inhibitory factor (Rattus norvegicus) (UniProt P30904); experiment: Induction of MIF-stimulated ARE activity in rat H9c2 cells assessed as increase in HO-1 expression at 3 uM incubated for 6 hrs by RT-qPCR analysis; format: cell-based
Target sequence in this assay (P30904 2-115 limits assumed): as above

[7] = biological target: Macrophage migration inhibitory factor (Rattus norvegicus) (UniProt P30904); experiment: Induction of MIF-stimulated ARE activity in rat H9c2 cells assessed as increase in GST Ya expression at 3 uM incubated for 24 hrs by RT-qPCR analysis; format: cell-based
Target sequence in this assay (P30904 2-115 limits assumed): as above

[8] = biological target: Macrophage migration inhibitory factor (Rattus norvegicus) (UniProt P30904); experiment: Binding affinity to rat C-terminal His-tagged MIF expressed in Escherichia coli BL21 (DE3) by SPR analysis
How it was run: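 Sensor chip carrying immobilized BTZO-12; MIF (wild type or point mutants) passed over it and specific binding monitored by surface plasmon resonance.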
Target sequence in this assay (P30904 2-115 limits assumed): as above

[9] = biological target: Macrophage migration inhibitory factor (Rattus norvegicus) (UniProt P30904); experiment: Binding affinity to MIF in Wistar rat isolated heart by SPR analysis; format: tissue-based
How it was run: (§3)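 BTZO-12-type sensor chip probed with rat heart protein; bound protein recovered by microrecovery elution, then identified by silver staining and by western blot with anti-MIF antibody.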
Target sequence in this assay (P30904 2-115 limits assumed): as above

[10] = biological target: Macrophage migration inhibitory factor (Rattus norvegicus) (UniProt P30904); experiment: Binding affinity to recombinant rat MIF expressed in Escherichia coli BL21 (DE3) by chromatography
Target sequence in this assay (P30904 2-115 limits assumed): as above

[11] = biological target: Macrophage migration inhibitory factor (Rattus norvegicus) (UniProt P30904); experiment: Binding affinity to MIF in Wistar rat isolated heart by chromatography; format: tissue-based
[12] = biological target: Macrophage migration inhibitory factor (Rattus norvegicus, UniProt P30904); experiment: Inhibition of recombinant rat MIF expressed in Escherichia coli BL21 (DE3) assessed as reduction in tautomerase activity using L-dopachrome carboxy-methyl ester as substrate by spectrophotometry; how it was run: as §2
Macrophage migration inhibitory factor, sequence (P30904 2-115 limits assumed): as above

[13] = biological target: Macrophage migration inhibitory factor (Rattus norvegicus) (UniProt P30904); experiment: Inhibition of [3H]-BTZO-1 binding to recombinant rat C-terminal His-tagged MIF expressed in Escherichia coli BL21 (DE3) measured after 3 hrs by SPA
Target sequence in this assay (P30904 whole entry, looked up): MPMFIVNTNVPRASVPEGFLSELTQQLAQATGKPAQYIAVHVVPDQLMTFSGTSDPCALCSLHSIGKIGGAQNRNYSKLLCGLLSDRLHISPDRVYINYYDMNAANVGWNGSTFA

[14] = biological target: Macrophage migration inhibitory factor (Rattus norvegicus) (UniProt P30904); experiment: Inhibition of [3H]-BTZO-1 binding to recombinant rat C-terminal His-tagged MIF expressed in Escherichia coli BL21 (DE3) at 100 uM measured after 3 hrs by SPA relative to control
Target sequence in this assay (P30904 whole entry, looked up): as above

Rattus norvegicus [15] = experiment: (§4) Cardioprotective effect against ischemia reperfusion injury in Wistar rat myocardial infarction model assessed as reduction in infarct size at 10 mg/kg, ip administered 1 hr prior to LAD occlusion and 2 and 8 hr after reperfusion and measured after 24 hrs by Evans blue dye based assay relative to control; format: functional; parameters: scale not given: the % may be the effect or the level left; conditions: time 25 hrs
How it was run: (§5)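 Anaesthetized rats; LAD coronary occlusion 25 min followed by 24 hr reperfusion. Compound 10 mg/kg i.p. given 1 hr before occlusion and 2 and 8 hr after reperfusion; vehicle controls, n = 13. Area at risk given as % of LV, infarct size as % of area at risk. Mean ± SEM.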

Rattus norvegicus [16] = experiment: as §4, with “area at risk” for “reduction in infarct size”, “(reference value: 46 +/- 3%)” for “relative to control”; format: functional; conditions: time 25 hrs; how it was run: as §5
[17] = system: Antioxidant response element; experiment: Induction of ARE activity in serum-deprived neonatal Wistar rat cardiomyocytes assessed as increase in HO-1 mRNA level up to 3 uM measured after 24 hrs by RT-qPCR analysis; format: cell-based; conditions: Cardiomyocyte; how it was run: as §1
[18] = system: Antioxidant response element; experiment: Induction of ARE activity in serum-deprived neonatal Wistar rat cardiomyocytes assessed as increase in GST Ya mRNA level up to 3 uM measured after 24 hrs by RT-qPCR analysis; format: cell-based; conditions: Cardiomyocyte; how it was run: as §1
[19] = biological target: Macrophage migration inhibitory factor (Rattus norvegicus) (UniProt P30904); experiment: Binding affinity to MIF in Wistar rat isolated heart by Western blot analysis; format: tissue-based; how it was run: as §3
[20] = biological target: Macrophage migration inhibitory factor (Rattus norvegicus) (UniProt P30904); experiment: Binding affinity to MIF in Wistar rat isolated heart by silver staining based assay; format: tissue-based; how it was run: as §3

SMILES: Cc1cccc2c(=O)nc(-c3ccccn3)sc12
- MEC1.5 (Cardiac muscle cell): >1000 nM
- MEC2 [1]: > 10 µM
- Activity [2]: inactive
- Activity [3]: inactive
- inhibition [4]: 6%
- Activity [5]: inactive
- Activity [6]: inactive
- Activity [7]: inactive

SMILES: Cc1cccc2c(=O)nc(-c3cccc(C(=O)NCCCCCCN)n3)sc12
- MEC2 [1]: > 10 µM
- Activity [8]: inactive
- Activity [9]: inactive

SMILES: C[S@+]([O-])CCCCN=C=S
- MEC2 [1]: 4.4 µM

SMILES: Cc1c(C)c2c(c(C)c1O)CCC(C)(C(=O)O)O2 (stereo not drawn) [TROLOX]
- MEC1.5 (Cardiac muscle cell): 160000 nM

SMILES: O=c1nc(-c2ccccn2)sc2ncccc12
- MEC1.5 (Cardiac muscle cell): >1000 nM
- MEC2 [1]: > 10 µM
- inhibition [4]: 5%

SMILES: O=C1NC(c2ccccn2)Sc2ccccc21 (stereo not drawn) [BTZO-4]
- MEC1.5 (Cardiac muscle cell): >1000 nM
- MEC2 [1]: > 10 µM
- inhibition [4]: 3%

SMILES: O=C(O)CCOCCCc1cccc(-c2nc(=O)c3cccnc3s2)n1
- MEC1.5 (Cardiac muscle cell): >1000 nM
- MEC2 [1]: > 10 µM
- Activity [10]: inactive

SMILES: Cc1cc(C)c2sc(-c3ccccn3)nc(=O)c2c1
- MEC1.5 (Cardiac muscle cell): >1000 nM
- MEC2 [1]: > 10 µM

SMILES: O=C(O)CCOCCCc1ccc(-c2nc(=O)c3ccccc3s2)nc1
- MEC1.5 (Cardiac muscle cell): 39 nM
- MEC2 [1]: 1.6 µM
- Activity [10]: Active
- Activity [11]: Active

SMILES: Cc1cc(C)c2sc(-c3cccc(CCCOCCC(=O)O)n3)nc(=O)c2c1
- MEC1.5 (Cardiac muscle cell): >1000 nM
- MEC2 [1]: > 10 µM
- Activity [10]: inactive

SMILES: C[S@@+]([O-])CCCCN=C=S [L-SULFORAPHANE]
- IC50 [12]: 4.4 µM
- IC50 [13]: 25 µM

SMILES: CCCCC/C=C/C=C1/C(=O)C=C[C@@H]1C/C=C\CCCC(=O)O
- MEC2 [1]: 7.3 µM
- IC50 [12]: 3.7 µM
- IC50 [13]: 3.6 µM

SMILES: COC(=O)CC1CC(c2ccc(O)cc2)=NO1 (stereo not drawn)
- MEC2 [1]: > 30 µM
- inhibition [14]: 12%
- inhibition [4]: 30%
- IC50 [12]: 68 µM

SMILES: O=C(O)CCc1cccc(-c2nc(=O)c3ccccc3s2)n1
- Activity (Rattus norvegicus [15]): 45%
- Activity (Rattus norvegicus [16]): 48%
- MEC1.5 (Cardiac muscle cell): 39 nM
- Activity [1]: Dose-Dependent Effect
- MEC2 [1]: 2.3 µM
- Activity [2]: Active
- Activity [17]: Active
- Activity [18]: Active
- inhibition [4]: 14%
- Activity [5]: Active

SMILES: CC(C)(C)c1cc(O)ccc1O [E319]
- MEC2 [1]: 5.7 µM
- IC50 [12]: > 30 µM
- IC50 [13]: 1.1 µM

SMILES: O=C(O)CCOCCCc1cccc(-c2nc(=O)c3ccccc3s2)n1
- MEC1.5 (Cardiac muscle cell): 53 nM
- MEC2 [1]: 2.2 µM
- Activity [10]: Active
- Activity [11]: Active

SMILES: NCCCCCCNC(=O)c1cccc(-c2nc(=O)c3ccccc3s2)n1
- Activity [19]: Active
- MEC2 [1]: 1.1 µM
- Activity [8]: Active
- Activity [9]: Active
- Activity [20]: Active

SMILES: O=C(O)CCOCCCc1cccc(C2NC(=O)c3ccccc3S2)n1 (stereo not drawn)
- MEC1.5 (Cardiac muscle cell): >1000 nM
- MEC2 [1]: > 10 µM
- Activity [10]: inactive

SMILES: O=c1nc(-c2cccnc2)sc2ccccc12
- MEC1.5 (Cardiac muscle cell): 39 nM
- MEC2 [1]: 0.8 µM
- inhibition [4]: 12%
